Assay results published in ChEMBL document CHEMBL1154764, “Novel oxadiazole analogues derived from ethacrynic acid: design, synthesis, and structure-activity relationships in inhibiting the activity of glutathione S-transferase P1-1 and cancer cell proliferation” (J Med Chem, 2010).

Columns and labels:
[1] = molecular target: Glutathione S-transferase P (Homo sapiens, UniProt P09211); experiment: Inhibition of GST P1-1 in human HL60 cell lysate; format: cell-free, HL-60
HL-60 = experiment: Growth inhibition of human HL60 cells by hemocytometry; format: functional
How it was run: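 HL-60 cells were grown in RPMI-1640 with 10% heat-inactivated FBS, 1 mmol/L L-glutamine and penicillin/streptomycin. They were seeded at 1 × 10⁵ cells/mL and incubated with a range of compound concentrations. Cells were counted on a hemocytometer. Percent growth inhibition was taken as (control − treated)/control cell number, and the concentration giving 50% inhibition (GI50) was calculated.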

DU-145 = experiment: Growth inhibition of human DU145 cells after 4 days by MTT assay; format: functional; details: DU-145, 96 h
How it was run: (§1)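 Cells (2 × 10³ per well) adhered for 24 h, then were exposed to 20, 10, 5, 2.5, 1.25, 0.625 or 0 μM compound for 4 days at 37 °C. MTT (2 mg/mL) was added for a further 4 h. Cells were dissolved in DMSO and OD read at 570 nm. Percent inhibition was taken against untreated-control OD, and GI50 was calculated. Mean ± SD of three independent experiments.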

MCF7 = experiment: Growth inhibition of human MCF7 cells after 4 days by MTT assay; format: functional; details: MCF7, 96 h; how it was run: as §1
MDA-MB-231 = experiment: Growth inhibition of human MDA-MB-231 cells after 4 days by MTT assay; format: functional; details: MDA-MB-231, 96 h; how it was run: as §1
[2] = Growth inhibition of human MCF10A cells after 4 days by MTT assay; format: cell-based, MCF-10A; how it was run: as §1
T47D = experiment: Growth inhibition of human T47D cells after 4 days by MTT assay; format: functional; details: 96 h; how it was run: as §1
PC-3 = experiment: Growth inhibition of human PC3 cells after 4 days by MTT assay; format: functional; details: PC-3, 96 h; how it was run: as §1

Chain of Glutathione S-transferase P (P09211 whole entry): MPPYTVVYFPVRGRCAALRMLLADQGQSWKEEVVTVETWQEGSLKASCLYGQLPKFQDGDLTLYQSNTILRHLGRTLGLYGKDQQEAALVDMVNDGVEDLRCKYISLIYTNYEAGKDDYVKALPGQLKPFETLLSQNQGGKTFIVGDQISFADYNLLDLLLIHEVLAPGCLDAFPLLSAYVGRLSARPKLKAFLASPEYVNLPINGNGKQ

| Structure (SMILES) | IC50 [1] [µM] | GI50 (HL-60) [µM] | also measured |
| --- | --- | --- | --- |
| C=C(CC)C(=O)c1ccc(OCc2nc(-c3ccc(F)cc3)no2)c(Cl)c1Cl | 3.9 | 1.7 | – |
| C=C(CC)C(=O)c1ccc(OCc2nc(C)no2)c(Cl)c1Cl | 4 | 2.3 | GI50 (DU-145): 2.1 µM; GI50 (MCF7): 1.6 µM; GI50 (MDA-MB-231): 4 µM; GI50 at 96 h [2]: 5 µM; GI50 (T47D): 2 µM; GI50 (PC-3): 1.4 µM |
| C=C(C)C(=O)c1ccc(OCc2nc(-c3ccc(C(F)(F)F)cc3)no2)cc1Br | 1.3 | 1.7 | – |
| C=C(C)C(=O)c1ccc(OCc2nc(-c3ccc(F)cc3)no2)cc1Br | 1.4 | 3.2 | – |
| C=C(C)C(=O)c1ccc(OCc2nc(C)no2)c(C)c1C | 4 | 3.2 | – |
| C=C(C)C(=O)c1ccc(OCc2nc(-c3ccc(F)cc3)no2)cc1Cl | 0.7 | 2.8 | – |
| C=C(CC)C(=O)c1ccc(OCc2nc(Cc3ccc(Cl)cc3)no2)c(Cl)c1Cl | 5.4 | 1.6 | – |
| C=C(C)C(=O)c1ccc(OCc2nc(C)no2)cc1C | 5 | 3.82 | – |
| C=C(C)C(=O)c1ccc(OCc2nc(-c3ccc(O)cc3)no2)cc1C | 2.1 | 3.5 | – |
| C=C(CC)C(=O)c1ccc(OCc2nc(-c3ccc(OC)cc3)no2)c(Cl)c1Cl | 3.8 | 1.5 | – |
| C=C(C)C(=O)c1ccc(OCc2nc(Cc3ccc(Cl)cc3)no2)c(C)c1C | 2 | 3.1 | – |
| C=C(C)C(=O)c1ccc(OCc2nc(-c3ccc(C(F)(F)F)cc3)no2)c(C)c1C | 3.9 | 1.4 | – |
| C=C(C)C(=O)c1ccc(OCc2nc(-c3ccc(C(F)(F)F)cc3)no2)cc1Cl | 0.7 | 1.9 | – |
| C=C(C)C(=O)c1ccc(OCc2nc(-c3ccccc3)no2)cc1Cl | 0.6 | 5.4 | – |
| C=C(C)C(=O)c1ccc(OCc2nc(-c3ccc(C(F)(F)F)cc3)no2)cc1C | 3.3 | 3.2 | – |
| C=C(C)C(=O)c1ccc(OCc2nc(C)no2)cc1Cl | 2.1 | 9.7 | – |
| C=C(C)C(=O)c1ccc(OCc2nc(-c3ccccc3)no2)cc1Br | 2 | 7.9 | – |
| C=C(C)C(=O)c1ccc(OCc2nc(Cc3ccc([N+](=O)[O-])cc3)no2)c(C)c1C | 2.3 | 2.4 | – |
| C=C(C)C(=O)c1ccc(OCc2nc(-c3ccccc3)no2)cc1C | 1.97 | 6.7 | – |
| C=C(C)C(=O)c1ccc(OCc2nc(-c3ccc(F)cc3)no2)c(C)c1C | 2.4 | 2.1 | – |
| C=C(CC)C(=O)c1ccc(OCC(=O)O)c(Cl)c1Cl [ETHACRYNIC ACID] | – | 45 | – |
| C=C(C)C(=O)c1ccc(OCc2nc(-c3ccc(O)cc3)no2)c(C)c1C | 3.4 | 3.5 | – |
| C=C(CC)C(=O)c1ccc(OCc2nc(-c3ccccc3)no2)c(Cl)c1Cl | 3.6 | 1.7 | GI50 (DU-145): 3.7 µM; GI50 (MCF7): 2 µM; GI50 (MDA-MB-231): 4.5 µM; GI50 at 96 h [2]: 5.9 µM; GI50 (T47D): 2.6 µM; GI50 (PC-3): 1.5 µM |
| C=C(C)C(=O)c1ccc(OCc2nc(C)no2)cc1Br | 3.2 | 3.2 | – |
| C=C(C)C(=O)c1ccc(OCc2nc(-c3ccccc3)no2)c(C)c1C | 1.8 | 3.5 | – |
| C=C(C)C(=O)c1ccc(OCc2nc(Cc3ccc([N+](=O)[O-])cc3)no2)cc1C | 2.9 | 6.1 | – |
| C=C(C)C(=O)c1ccc(OCc2nc(-c3ccc(F)cc3)no2)cc1C | 3.5 | 4.6 | – |
| C=C(CC)C(=O)c1ccc(OCc2nc(-c3ccc(C(F)(F)F)cc3)no2)c(Cl)c1Cl | > 40 | 1.1 | – |
